Measurements from different studies.
Target: Serine/threonine-protein kinase DCLK2 (DCLK2, Homo sapiens, UniProt Q8N568)
Sequence (Q8N568 1-766, as in one of the studies): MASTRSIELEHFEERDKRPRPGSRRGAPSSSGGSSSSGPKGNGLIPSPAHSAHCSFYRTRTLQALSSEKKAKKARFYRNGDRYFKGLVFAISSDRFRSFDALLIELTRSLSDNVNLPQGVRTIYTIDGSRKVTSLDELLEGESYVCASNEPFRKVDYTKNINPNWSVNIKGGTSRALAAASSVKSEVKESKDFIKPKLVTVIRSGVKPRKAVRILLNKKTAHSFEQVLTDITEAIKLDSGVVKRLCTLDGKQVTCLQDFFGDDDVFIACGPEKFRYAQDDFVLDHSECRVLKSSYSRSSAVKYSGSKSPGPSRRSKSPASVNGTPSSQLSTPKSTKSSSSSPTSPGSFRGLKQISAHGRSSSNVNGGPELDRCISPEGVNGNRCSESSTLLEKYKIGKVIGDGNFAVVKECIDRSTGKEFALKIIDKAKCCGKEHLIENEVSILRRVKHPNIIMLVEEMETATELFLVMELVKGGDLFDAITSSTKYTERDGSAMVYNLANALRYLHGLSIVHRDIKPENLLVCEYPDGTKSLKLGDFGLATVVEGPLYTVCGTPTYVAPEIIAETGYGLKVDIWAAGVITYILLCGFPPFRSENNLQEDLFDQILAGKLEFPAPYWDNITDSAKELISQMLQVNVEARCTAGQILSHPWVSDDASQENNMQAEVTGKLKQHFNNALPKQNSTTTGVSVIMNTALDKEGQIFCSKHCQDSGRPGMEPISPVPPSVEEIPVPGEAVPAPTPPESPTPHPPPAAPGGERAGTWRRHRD

SMILES	read-out	action	method	tested at	quantity	value
CCN(CC)c1ccc(C2=NNC(=O)CC2C)cc1[N+](=O)[O-] (stereo not shown)	enzyme activity	inhibitor	–	10 µM	remaining activity	102%
CO[C@H]1CC[C@H](CNc2ccc(S(=O)(=O)NC(=O)c3ccc(N4CCN(CC5=C(c6ccc(Cl)cc6)CC(C)(C)CC5)CC4)cc3Oc3cnc4[nH]ccc4c3)cc2[N+](=O)[O-])CC1	cell-free assay	–	competition with immobilised ligand	1 µM	remaining binding	100%
CCCS(=O)(=O)Nc1ccc(F)c(C(=O)c2c[nH]c3ncc(-c4ccc(Cl)cc4)cc23)c1F	enzyme activity	inhibitor	–	1 µM	inhibition	< 10%
CC(C)(C)c1nc(-c2cccc(NS(=O)(=O)c3c(F)cccc3F)c2F)c(-c2ccnc(N)n2)s1	enzyme activity	inhibitor	radiometric	1 µM	remaining activity	77%
Cn1cncc1C1=CN(c2ncnc3[nH]cnc23)CCS1	enzyme activity	inhibitor	radiometric	50 nM	inhibition	12.8%
CNc1cccc2cc(C(=O)Nc3ccc(C(=O)O)cc3)c(=O)[nH]c12	enzyme activity	inhibitor	–	10 µM	inhibition	-1.4%
Nc1cnc(N2CCc3cc(S(=O)(=O)Nc4c(F)cc(Cl)cc4F)cc(N4CCCC4=O)c32)nc1	cell-free assay	–	competition with immobilised ligand	1 µM	remaining binding	100%
CN1CC(Oc2cnc(C#N)cc2-c2ccn3nc(NC(=O)C4CC4)cc3c2)C1	enzyme activity	inhibitor	–	1 µM	inhibition	-1%
Cn1nc(C(=O)NCc2ccc(C(=O)O)cc2)cc1-c1ccc2[nH]ccc2c1	cell-free assay	–	competition with immobilised ligand	0.1 µM	remaining binding	92%
CCN(CC)CCNC(=O)c1c(C)[nH]c(/C=C2\C(=O)Nc3ccc(F)cc32)c1C	enzyme activity	inhibitor	–	10 µM	inhibition	69%
Cc1cc(NC(=O)c2cccc3cc(-c4cccc5[nH]nc(N)c45)ccc23)ccc1F	enzyme activity	inhibitor	–	0.1 µM	activity vs control	109%
Cc1sc(C(=O)NC2COC2)cc1-n1cc(NC(=O)Nc2c(F)cccc2Cl)cn1	enzyme activity	inhibitor	–	10 µM	remaining activity	107%
COc1cc2ncnc(Nc3ccc(Oc4ccccc4)cc3C)c2cc1OC	enzyme activity	inhibitor	–	1 µM	inhibition	1%
O=C1Nc2ccc(Cl)cc2C1=Cc1cc(Cl)c(O)c(Cl)c1	cell-free assay	–	–	0.5 µM	remaining signal	98%
COc1ccc2c(c1)O[C@H](c1ccc(OC)c(OC)c1)C[C@@H]2NC(=O)C1(c2ccc3c(c2)OC(F)(F)O3)CC1	cell-free assay	–	competition with immobilised ligand	1 µM	remaining binding	98%
N#CCCc1ccc2c(c1)-c1[nH]c3ccc([N+](=O)[O-])cc3c1CC(=O)N2	cell-free assay	–	–	0.5 µM	remaining signal	104%
Cc1ccc(Nc2nccc(N(C)c3ccc4c(C)n(C)nc4c3)n2)cc1S(N)(=O)=O	enzyme activity	inhibitor	–	10 µM	inhibition	-19%
CC/C(=N\NC(=O)NCc1cccc(O)c1)c1ccc(O)c(C)c1O	enzyme activity	inhibitor	–	0.1 µM	inhibition	-8.9%
Cc1noc([C@H]2C[C@@H](c3ccc(C(F)(F)F)cc3)CN(C(=O)N3CCS(=O)(=O)C3)C2)n1	cell-free assay	–	competition with immobilised ligand	1 µM	remaining binding	100%
O=C1NC(=O)c2cc(Nc3ccc(F)cc3)c(Nc3ccc(F)cc3)cc21	cell-free assay	–	–	0.5 µM	remaining signal	100%
CCS(=O)(=O)c1cc2cc(C[C@@](O)(CC(C)(C)c3ccc(F)cc3C(N)=O)C(F)(F)F)[nH]c2cn1	cell-free assay	–	competition with immobilised ligand	1 µM	remaining binding	100%
C[S+]([O-])c1ccc(-c2nc(-c3ccncc3)c(-c3ccc(F)cc3)[nH]2)cc1 (stereo not shown)	cell-free assay	–	–	0.5 µM	remaining signal	99.8%
